Data reported in ChEMBL document CHEMBL1123468, “Synthesis and antiviral activity of (E)-5-(2-bromovinyl)uracil and (E)-5-(2-bromovinyl)uridine” (1986).
≈ marks a conversion by molar mass, not a printed value.

What was measured:
BALB/3T3 = assay: The compound was tested for its antiviral activity against HSV-1 (KOS) virus in BALB/3T3 cell line; settings: Mus musculus
E6SM [1] = assay: The compound was tested for its antiviral activity against vesicular stomatitis virus in E6SM cell culture; type: functional; settings: Homo sapiens
Procedure, shortened: (§1)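 Virus-induced cytopathogenicity in cell culture, scored microscopically. The value is the minimum concentration that cuts viral cytopathogenicity by 50%. Normal cell morphology was also checked microscopically at up to 400 μg/mL.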

BSC-1 = assay: The compound was tested for its antiviral activity against HSV-1 (KOS) virus in BS-C-1A cell line; type: functional, Cercopithecidae; settings: Chlorocebus aethiops
Procedure, shortened: as §1

E6SM [2] = assay: The concentration required to reduce the cytopathogenicity of HSV-1 (KOS) in E6SM cell culture by 50% in presence of 10 ug/mL of dUrd and 50 ug/mL of 6-aminothymine; type: functional; settings: Homo sapiens
Procedure, shortened: (§2)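 E6SM cells infected with HSV-1 (KOS), with Urd or dUrd added alone or together with 6-aminothymine (50 μg/mL). The value is the minimum concentration that reduces viral cytopathogenicity by 50%.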

E6SM [3] = assay: The concentration required to reduce the cytopathogenicity of HSV-1 (KOS) in E6SM cell culture by 50% in presence of 1 ug/mL of dUrd; type: functional; settings: Homo sapiens
Procedure, shortened: as §2

T-21 (LR) = assay: The compound was tested for its antiviral activity against HSV-1 (KOS) virus in T-21 (LR) cell line; type: functional; settings: Homo sapiens
Procedure, shortened: as §1

E6SM [4] = assay: The concentration required to reduce the cytopathogenicity of HSV-1 (KOS) in E6SM cell culture by 50% in presence of 300 ug/mL dThd; type: functional; settings: Homo sapiens
Procedure, shortened: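 Thymidine (dThd) was added to the E6SM culture medium alongside the test compound, and cells were infected with HSV-1 strain KOS. The endpoint is the minimum inhibitory concentration that reduces viral cytopathogenicity by 50%. The cytopathogenicity inhibition procedure follows the earlier-described method.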

HEp-2 = assay: The compound was tested for its antiviral activity against HSV-1 (KOS) virus in HEp-2M cell line; type: functional; settings: Homo sapiens
Procedure, shortened: as §1

Vero = assay: The compound was tested for its antiviral activity against HSV-1 (KOS) virus in vero cell line; type: functional; settings: Chlorocebus sabaeus
Procedure, shortened: as §1

E1 SM = assay: The compound was tested for its antiviral activity against HSV-1 (KOS) virus in E1SM cell line; type: functional, Homo sapiens
Procedure, shortened: as §1

E6SM [5] = assay: The compound was tested for its antiviral activity against HSV-1 (KOS) virus in E6SM cell line; type: functional; settings: Homo sapiens
Procedure, shortened: as §1

E6SM [6] = assay: The concentration required to reduce the cytopathogenicity of HSV-1 (KOS) in E6SM cell culture by 50% in presence of 10 ug/mL of Urd and 50 ug/mL of 6-aminothymine,; type: functional; settings: Homo sapiens
Procedure, shortened: as §2

E6SM [7] = assay: The compound was tested for its antiviral activity against TK-HSV-1 (B2006) virus in E6SM cell culture; type: functional; settings: Homo sapiens
Procedure, shortened: as §1

E6SM [8] = assay: The concentration required to reduce the cytopathogenicity of HSV-1 (KOS) in E6SM cell culture by 50% in presence of 1 ug/mL of dUrd and 50 ug/mL of 6-aminothymine; type: functional; settings: Homo sapiens
Procedure, shortened: as §2

E6SM [9] = assay: The compound was tested for its antiviral activity against HSV-2 (G) virus in E6SM cell culture; type: functional; settings: Homo sapiens
Procedure, shortened: as §1

E6SM [10] = assay: The concentration required to reduce the cytopathogenicity of HSV-1 (KOS) in E6SM cell culture by 50% in presence of 10 ug/mL of dUrd; type: functional; settings: Homo sapiens
Procedure, shortened: as §2

Mo = assay: The compound was tested for its antiviral activity against HSV-1 (KOS) virus in MO cell line; type: functional; settings: Homo sapiens
Procedure, shortened: as §1

E6SM [11] = assay: The compound was tested for its antiviral activity against HSV-2 (Lyons) virus in E6SM cell culture; type: functional; settings: Homo sapiens
Procedure, shortened: as §1

E6SM [12] = assay: The concentration required to reduce the cytopathogenicity of HSV-1 (KOS) in E6SM cell culture by 50% in presence of 100 ug/mL of Urd and 50 ug/mL of 6-aminothymine; type: functional; settings: Homo sapiens
Procedure, shortened: as §2

E6SM [13] = assay: The concentration required to reduce the cytopathogenicity of HSV-1 (KOS) in E6SM cell culture by 50% in presence of 50 ug/mL of 6-aminothymine; type: functional; settings: Homo sapiens
Procedure, shortened: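 E6SM cultures were infected with HSV-1 strain KOS. 6-Aminothymine or benzylacyclouridine was present in the medium together with the test compound. The value is the minimum concentration giving 50% reduction of viral cytopathogenicity, scored by the earlier-described cytopathogenicity inhibition procedure.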

HeLa = assay: The compound was tested for its antiviral activity against HSV-1 (KOS) virus in HeLa cell line; type: functional; settings: Homo sapiens
Procedure, shortened: as §1

E6SM [14] = assay: The concentration required to reduce the cytopathogenicity of HSV-1 (KOS) in E6SM cell culture by 50% in absence of dUrd; type: functional; settings: Homo sapiens
Procedure, shortened: as §2

E6SM [15] = assay: The concentration required to reduce the cytopathogenicity of HSV-1 (KOS) in E6SM cell culture by 50% in presence of 100 ug/mL dThd; type: functional; settings: Homo sapiens
Procedure, shortened: (§3)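 E6SM cells infected with HSV-1 (KOS), with dThd added to the culture medium at the stated concentration. The value is the minimum concentration that reduces viral cytopathogenicity by 50%.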

E6SM [16] = assay: The compound was tested for its antiviral activity against HSV-2 (196) virus in E6SM cell culture; type: functional; settings: Homo sapiens
Procedure, shortened: as §1

E6SM [17] = assay: The compound was tested for its antiviral activity against HSV-1 (F) virus in E6SM cell culture; type: functional; settings: Homo sapiens
Procedure, shortened: as §1

E6SM [18] = assay: The concentration required to reduce the cytopathogenicity of HSV-1 (KOS) in E6SM cell culture by 50% in presence of 100 ug/mL of dUrd; type: functional; settings: Homo sapiens
Procedure, shortened: as §2

E6SM [19] = assay: The concentration required to reduce the cytopathogenicity of HSV-1 (KOS) in E6SM cell culture by 50% in presence of 10 ug/mL of Urd; type: functional; settings: Homo sapiens
Procedure, shortened: as §2

E6SM [20] = assay: The compound was tested for its antiviral activity against HSV-1 (McIntyre) virus in E6SM cell culture; type: functional; settings: Homo sapiens
Procedure, shortened: as §1

E6SM [21] = assay: The compound was tested for its antiviral activity against HSV-1 (KOS) virus in E6SM cell culture; type: functional; settings: Homo sapiens
Procedure, shortened: as §1

E6SM [22] = assay: The concentration required to reduce the cytopathogenicity of HSV-1 (KOS) in E6SM cell culture by 50% in presence of 100 ug/mL of Urd; type: functional; settings: Homo sapiens
Procedure, shortened: as §2

HSF (VGS) = assay: The compound was tested for its antiviral activity against HSV-1 (KOS) virus in HSF (VGS) cell line; type: functional; settings: Homo sapiens
Procedure, shortened: as §1

E6SM [23] = assay: The concentration required to reduce the cytopathogenicity of HSV-1 (KOS) in E6SM cell culture by 50% in presence of 100 ug/mL of dUrd and 50 ug/mL of 6-aminothymine; type: functional; settings: Homo sapiens
Procedure, shortened: as §2

E6SM [24] = assay: The concentration required to reduce the cytopathogenicity of HSV-1 (KOS) in E6SM cell culture by 50% in presence of 1 ug/mL dThd; type: functional; settings: Homo sapiens
Procedure, shortened: as §3

E6SM [25] = assay: The concentration required to reduce the cytopathogenicity of HSV-1 (KOS) in E6SM cell culture by 50% in presence of 1 ug/mL of Urd; type: functional; settings: Homo sapiens
Procedure, shortened: as §2

E6SM [26] = assay: The concentration required to reduce the cytopathogenicity of HSV-1 (KOS) in E6SM cell culture by 50% in presence of 10 ug/mL dThd; type: functional; settings: Homo sapiens
Procedure, shortened: as §3

E6SM [27] = assay: The compound was tested for its antiviral activity against vaccinia virus in E6SM cell culture; type: functional; settings: Homo sapiens
Procedure, shortened: as §1

O=c1[nH]c(=O)n([C@H]2C[C@H](O)[C@@H](CO)O2)cc1/C=C/Br [BRIVUDINE]
MIC50 (BALB/3T3): 0.1 µg/mL (≈ 0.3 µM)
MIC50 (E6SM [1]): > 400 µg/mL
MIC50 (BSC-1): 0.2 µg/mL (≈ 0.6 µM)
MIC50 (E6SM [2]): 0.02 µg/mL
MIC50 (E6SM [3]): 0.01 µg/mL
MIC50 (T-21 (LR)): 0.02 µg/mL (≈ 0.06 µM)
MIC50 (E6SM [4]): > 400 µg/mL
MIC50 (HEp-2): 0.2 µg/mL (≈ 0.6 µM)
MIC50 (Vero): 0.4 µg/mL (≈ 1.2 µM)
MIC50 (E1 SM): 0.02 µg/mL (≈ 0.06 µM)
MIC50 (E6SM [5]): 0.02 µg/mL (≈ 0.06 µM)
MIC50 (E6SM [6]): 0.04 µg/mL
MIC50 (E6SM [7]): 40 µg/mL (≈ 120 µM)
MIC50 (E6SM [8]): 0.01 µg/mL
MIC50 (E6SM [9]): 2 µg/mL (≈ 6 µM)
MIC50 (E6SM [10]): 0.02 µg/mL
MIC50 (Mo): 0.007 µg/mL (≈ 0.021 µM)
MIC50 (E6SM [11]): 4 µg/mL (≈ 12 µM)
MIC50 (E6SM [12]): 0.02 µg/mL
MIC50 (E6SM [13]): 0.01 µg/mL
MIC50 (HeLa): 0.04 µg/mL (≈ 0.12 µM)
MIC50 (E6SM [14]): 0.02 µg/mL (≈ 0.06 µM)
MIC50 (E6SM [15]): 300 µg/mL
MIC50 (E6SM [16]): 10 µg/mL (≈ 30 µM)
MIC50 (E6SM [17]): 0.02 µg/mL (≈ 0.06 µM)
MIC50 (E6SM [18]): 0.2 µg/mL
MIC50 (E6SM [19]): 0.04 µg/mL
MIC50 (E6SM [20]): 0.02 µg/mL (≈ 0.06 µM)
MIC50 (E6SM [21]): 0.02 µg/mL (≈ 0.06 µM)
MIC50 (E6SM [22]): 0.02 µg/mL
MIC50 (HSF (VGS)): 0.04 µg/mL (≈ 0.12 µM)
MIC50 (E6SM [23]): 0.2 µg/mL
MIC50 (E6SM [24]): 0.02 µg/mL
MIC50 (E6SM [25]): 0.04 µg/mL
MIC50 (E6SM [26]): 0.4 µg/mL
MIC50 (E6SM [27]): 7 µg/mL (≈ 21 µM)

Oc1ncc(/C=C/Br)c(O)n1
MIC50 (BALB/3T3): > 400 µg/mL
MIC50 (E6SM [1]): > 400 µg/mL
MIC50 (BSC-1): > 400 µg/mL
MIC50 (E6SM [2]): 10 µg/mL
MIC50 (E6SM [3]): 10 µg/mL
MIC50 (T-21 (LR)): 7 µg/mL (≈ 32.3 µM)
MIC50 (E6SM [4]): > 400 µg/mL
MIC50 (HEp-2): > 200 µg/mL
MIC50 (Vero): > 400 µg/mL
MIC50 (E1 SM): 7 µg/mL (≈ 32.3 µM)
MIC50 (E6SM [5]): 7 µg/mL (≈ 32.3 µM)
MIC50 (E6SM [6]): > 400 µg/mL
MIC50 (E6SM [7]): > 200 µg/mL
MIC50 (E6SM [8]): > 400 µg/mL
MIC50 (E6SM [9]): > 400 µg/mL
MIC50 (E6SM [10]): 0.7 µg/mL
MIC50 (Mo): > 400 µg/mL
MIC50 (E6SM [11]): > 400 µg/mL
MIC50 (E6SM [12]): > 400 µg/mL
MIC50 (E6SM [13]): > 400 µg/mL
MIC50 (HeLa): 2 µg/mL (≈ 9.22 µM)
MIC50 (E6SM [14]): 7 µg/mL (≈ 32.3 µM)
MIC50 (E6SM [15]): > 400 µg/mL
MIC50 (E6SM [16]): > 400 µg/mL
MIC50 (E6SM [17]): 4 µg/mL (≈ 18.4 µM)
MIC50 (E6SM [18]): 0.7 µg/mL
MIC50 (E6SM [19]): 7 µg/mL
MIC50 (E6SM [20]): 4 µg/mL (≈ 18.4 µM)
MIC50 (E6SM [21]): 7 µg/mL (≈ 32.3 µM)
MIC50 (E6SM [22]): 4 µg/mL
MIC50 (HSF (VGS)): 7 µg/mL (≈ 32.3 µM)
MIC50 (E6SM [23]): 7 µg/mL
MIC50 (E6SM [24]): 7 µg/mL
MIC50 (E6SM [25]): 2 µg/mL
MIC50 (E6SM [26]): 70 µg/mL
MIC50 (E6SM [27]): > 400 µg/mL
